Laboratory results: PubChem BioAssay
Calls of active or inactive are those of the source.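 Rule for the calls, unless noted: active = current rise at least 3 SD above the untreated control mean in each of two repeat wells; inactive = the rest.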

These compounds were tested against Potassium voltage-gated channel subfamily KQT member 2 (Rattus norvegicus) (UniProt O88943) (assay: KCNQ2 thallium flux enhancement – KCNQ2-CHO-K1 cells, selectivity assay for KCNQ1 potentiator project (AID 493009;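 active = mean duplicate potentiation above the buffer control mean plus 5 SD of buffer wells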;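 note: assay conditions were tuned for KCNQ1 rather than KCNQ2 modulators; signal is max minus min fluorescence divided by baseline after thallium stimulus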)). Settings: FluxOR thallium flux fluorescence, at 10 µM; stronger effect = higher value, scaled: buffer 0, activator control 100.
Potassium voltage-gated channel subfamily KQT member 2 (Rattus norvegicus), sequence (O88943 whole entry, looked up): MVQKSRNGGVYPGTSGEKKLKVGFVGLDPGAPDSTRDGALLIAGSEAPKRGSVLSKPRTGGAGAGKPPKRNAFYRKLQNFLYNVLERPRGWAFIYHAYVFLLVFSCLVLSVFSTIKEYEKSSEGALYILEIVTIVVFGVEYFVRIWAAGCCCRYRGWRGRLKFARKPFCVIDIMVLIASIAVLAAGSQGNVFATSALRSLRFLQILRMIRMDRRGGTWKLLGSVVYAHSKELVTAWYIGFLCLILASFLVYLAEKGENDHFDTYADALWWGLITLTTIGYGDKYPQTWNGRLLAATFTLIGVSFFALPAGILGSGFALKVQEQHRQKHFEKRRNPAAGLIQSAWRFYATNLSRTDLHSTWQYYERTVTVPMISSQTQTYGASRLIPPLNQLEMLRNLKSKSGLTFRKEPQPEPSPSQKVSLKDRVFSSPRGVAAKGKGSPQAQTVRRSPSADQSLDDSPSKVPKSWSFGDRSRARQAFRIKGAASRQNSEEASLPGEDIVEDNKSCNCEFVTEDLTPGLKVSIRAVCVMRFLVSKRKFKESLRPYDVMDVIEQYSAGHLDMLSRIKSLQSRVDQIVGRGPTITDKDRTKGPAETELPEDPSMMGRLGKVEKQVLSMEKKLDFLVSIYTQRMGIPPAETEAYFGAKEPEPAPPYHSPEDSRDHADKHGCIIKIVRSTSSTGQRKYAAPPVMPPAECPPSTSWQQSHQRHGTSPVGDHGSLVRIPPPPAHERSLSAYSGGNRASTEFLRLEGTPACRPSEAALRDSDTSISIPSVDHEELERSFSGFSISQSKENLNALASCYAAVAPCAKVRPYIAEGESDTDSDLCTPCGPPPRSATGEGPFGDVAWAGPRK
With `Cn1c(=O)n(CCc2ccccc2)c2ccccc21` the outcome was “inactive”.
`Cc1ccnc(NS(=O)(=O)c2ccc(NC(=O)C34CC5CC(CC(C5)C3)C4)cc2)n1` was tested, and the outcome was “inactive”.
`O=C1c2ccccc2C2(c3cc(C(F)(F)F)cc(C(F)(F)F)c3)NCCN12` (stereo not given) was tested, and the outcome was “inactive”.
In the case of `CCN(CC)c1ccc(NC(=S)NC(=O)c2ccco2)cc1`, the potentiation was 322% (active).
For `CCCCOc1ccc(C(=O)Oc2ccc(C)nc2)cc1`, the outcome was “inactive”.
`O=C(CNCC1CCCCC1)Nc1ccc(OC(F)(F)F)cc1` was tested, and the outcome was “inactive”.
`CC(C)(C)c1cc(-c2csc(Nc3ccccc3)[n+]2Cc2ccc(C(=O)O)cc2)cc(C(C)(C)C)c1O` was tested, and the potentiation was 198% (active).
In the case of `Nc1nc(NCc2ccco2)nc(NC2CCCCC2)c1[N+](=O)[O-]`, the outcome was “inactive”.
For `Cc1ccc(CSc2nc3ccccc3c(=O)n2CCCC(=O)NCc2ccco2)cc1`, the outcome was “inactive”.
For `O=C(NCc1ccco1)C1CC(c2ccc(Cl)cc2)=NO1` (stereo not given), the outcome was “inactive”.
In the case of `O=C(Nc1cccc(NC(=O)c2c(F)cccc2F)n1)c1c(F)cccc1F`, the outcome was “inactive”.
For `CCC(=O)Nc1cc(-c2nn3c(C)nnc3s2)ccc1C`, the outcome was “inactive”.
For `Cc1ccc(C)c(N(CC(=O)NC2CCCC2)C(=O)CCC(=O)Nc2nccs2)c1`, the outcome was “inactive”.
In the case of `C=CCOc1c(Br)cc(/C=N/Nc2ccc(C(=O)O)cc2)cc1OCC`, the outcome was “inactive”.
In the case of `COc1cccc(C(=O)COc2ccc(NC(=O)c3ccccc3)cc2)c1`, the outcome was “inactive”.
In the case of `COc1ccc(C(=O)CSc2nnc(CNC(=O)c3ccc(OC)cc3)n2C)cc1`, the outcome was “inactive”.
For `CC1Cc2ccccc2N1C(=S)NC(=O)c1cccc(Br)c1` (stereo not given), the potentiation was 576% (active).
With `Cc1cccc(/C=N/n2c(COc3ccccc3)n[nH]c2=S)c1` the potentiation was 142% (active).
`O=[N+]([O-])c1cc(CN2CCCC2)ccc1Sc1ccc(Cl)cc1` was tested, and the outcome was “inactive”.
With `O=C(CN1C2=NCCCN2c2ccccc21)c1ccc2c(c1)OCO2` the outcome was “inactive”.
`O=C(NC(=S)N1CCN(C/C=C/c2ccccc2)CC1)c1ccc(F)cc1` was tested, and the potentiation was 260% (active).
`O=C(CCC(=O)c1ccc(F)cc1)Nc1cc(Cl)cc(Cl)c1` was tested, and the outcome was “inactive”.
In the case of `O=C(NC(=S)N1CCc2ccccc21)c1ccccc1Cl`, the potentiation was 416% (active).
`CCOc1ccc(NC(=O)CN(C)C(=O)c2c(-c3c(F)cccc3Cl)noc2C)cc1OCC` was tested, and the outcome was “inactive”.
`COc1cccc2sc(NNC(=O)c3nc4ccccc4s3)nc12` was tested, and the potentiation was 420% (active).
`CCOC(=O)C1CCCN(C(=O)C2CCN(S(=O)(=O)c3ccc4ccccc4c3)CC2)C1` (stereo not given) was tested, and the outcome was “inactive”.
For `CCOC(=O)Cn1c(=N)n(CCOc2ccc(Br)cc2)c2ccccc21`, the outcome was “inactive”.
In the case of `C=CCN(CC=C)C(=S)NC(=O)c1ccc(OC)c(Br)c1`, the potentiation was 474% (active).
For `CC(=O)c1ccc(N2CCN(C(=O)c3ccc(NC(=O)C4CCCO4)cc3)CC2)cc1` (stereo not given), the outcome was “inactive”.
With `CCOc1ccc2nc(Nc3nc4ccc(NC(C)=O)cc4s3)sc2c1` the outcome was “inactive”.
In the case of `COc1ccccc1NC(=O)Cn1cnc2c(oc3nc4c(cc32)CCCC4)c1=O`, the outcome was “inactive”.
`CC(=O)OC1OCCOC1NC(=S)Nc1ccc(C)cc1` (stereo not given) was tested, and the outcome was “inactive”.
`COc1ccc(-c2csc(NC(=S)NC(=O)c3ccco3)n2)cc1` was tested, and the potentiation was 216% (active).
For `O=c1[nH]c(=S)[nH]c2sc3c(c12)CCCCCC3`, the outcome was “inactive”.
With `COC(=O)c1ccc(NC(=S)NC(=O)c2cc(-c3ccccc3)nc3ccccc23)cc1` the potentiation was 178% (active).
With `C=CCn1c(SCc2ccc(C(=O)O)cc2)nc2sc(C)c(C)c2c1=O` the potentiation was 236% (active).
In the case of `CCOC(=O)c1c(-c2ccccc2)oc2ccc(O)c(CN3CCN(C)CC3)c12`, the outcome was “inactive”.
`Cc1noc(C)c1S(=O)(=O)Nc1ccc(C#N)cc1` was tested, and the outcome was “inactive”.
For `CCC(C)n1c(=S)[nH]c2c(sc3ccc([N+](=O)[O-])cc32)c1=O` (stereo not given), the potentiation was 709% (active).
For `O=C(Nc1nnc(-c2ccc(F)cc2)o1)c1cc(Cl)sc1Cl`, the potentiation was 284% (active).

The compounds below were run against Potassium voltage-gated channel subfamily KQT member 1 (Homo sapiens) (UniProt P51787) (assay: KCNQ1 activators by electrophysiology – IonWorks patch clamp, KCNQ1-CHO cells, orthogonal assay for KCNQ1 potentiator project, confirmation (AID 493184)). Settings: automated patch clamp current, at 10 µM; stronger effect = higher value.
Potassium voltage-gated channel subfamily KQT member 1 (Homo sapiens), sequence (P51787 whole entry, looked up): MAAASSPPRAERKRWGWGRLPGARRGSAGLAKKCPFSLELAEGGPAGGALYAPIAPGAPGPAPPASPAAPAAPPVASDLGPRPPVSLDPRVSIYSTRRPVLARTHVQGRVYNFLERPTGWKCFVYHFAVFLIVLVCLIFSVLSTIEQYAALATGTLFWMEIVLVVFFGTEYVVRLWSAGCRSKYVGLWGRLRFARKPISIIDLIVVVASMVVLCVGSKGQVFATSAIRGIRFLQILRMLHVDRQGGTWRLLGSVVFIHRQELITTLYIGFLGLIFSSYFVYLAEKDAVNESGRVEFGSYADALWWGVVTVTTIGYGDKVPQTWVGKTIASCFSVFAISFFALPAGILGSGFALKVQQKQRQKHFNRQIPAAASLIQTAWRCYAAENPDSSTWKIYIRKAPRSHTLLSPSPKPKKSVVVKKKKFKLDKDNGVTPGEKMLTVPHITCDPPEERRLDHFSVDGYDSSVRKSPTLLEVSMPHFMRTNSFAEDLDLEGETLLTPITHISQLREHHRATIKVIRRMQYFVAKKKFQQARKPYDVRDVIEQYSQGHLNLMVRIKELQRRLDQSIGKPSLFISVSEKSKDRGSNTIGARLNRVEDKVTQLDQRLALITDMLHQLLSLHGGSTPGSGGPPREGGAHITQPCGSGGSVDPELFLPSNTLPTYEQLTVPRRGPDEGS
Outline: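 Test system: KCNQ1-expressing CHO cells. Medium: pH 7.4 external bath. Probe or stimulus: voltage step from -90 mV holding to +40 mV, 2,000 ms. Compound: 10 µM final, single point. Detection: automated perforated-patch electrophysiology. Read-out: percent current increase versus pre-compound level. Repeats: two replicates.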
For `Cn1c(=O)n(CCc2ccccc2)c2ccccc21`, the outcome was “inactive”.
In the case of `Cc1ccnc(NS(=O)(=O)c2ccc(NC(=O)C34CC5CC(CC(C5)C3)C4)cc2)n1`, the outcome was “inactive”.
In the case of `O=C1c2ccccc2C2(c3cc(C(F)(F)F)cc(C(F)(F)F)c3)NCCN12` (stereo not given), the outcome was “inactive”.
In the case of `CCN(CC)c1ccc(NC(=S)NC(=O)c2ccco2)cc1`, the outcome was “inactive”.
For `CCCCOc1ccc(C(=O)Oc2ccc(C)nc2)cc1`, the outcome was “inactive”.
In the case of `O=C(CNCC1CCCCC1)Nc1ccc(OC(F)(F)F)cc1`, the outcome was “inactive”.
`CC(C)(C)c1cc(-c2csc(Nc3ccccc3)[n+]2Cc2ccc(C(=O)O)cc2)cc(C(C)(C)C)c1O` was tested, and the outcome was “inactive”.
In the case of `Nc1nc(NCc2ccco2)nc(NC2CCCCC2)c1[N+](=O)[O-]`, the outcome was “inactive”.
`Cc1ccc(CSc2nc3ccccc3c(=O)n2CCCC(=O)NCc2ccco2)cc1` was tested, and the outcome was “inactive”.
In the case of `O=C(NCc1ccco1)C1CC(c2ccc(Cl)cc2)=NO1` (stereo not given), the outcome was “inactive”.
In the case of `O=C(Nc1cccc(NC(=O)c2c(F)cccc2F)n1)c1c(F)cccc1F`, the outcome was “inactive”.
`CCC(=O)Nc1cc(-c2nn3c(C)nnc3s2)ccc1C` was tested, and the outcome was “inactive”.
In the case of `Cc1ccc(C)c(N(CC(=O)NC2CCCC2)C(=O)CCC(=O)Nc2nccs2)c1`, the outcome was “inactive”.
With `C=CCOc1c(Br)cc(/C=N/Nc2ccc(C(=O)O)cc2)cc1OCC` the outcome was “inactive”.
With `COc1cccc(C(=O)COc2ccc(NC(=O)c3ccccc3)cc2)c1` the outcome was “inactive”.
`COc1ccc(C(=O)CSc2nnc(CNC(=O)c3ccc(OC)cc3)n2C)cc1` was tested, and the outcome was “inactive”.
In the case of `CC1Cc2ccccc2N1C(=S)NC(=O)c1cccc(Br)c1` (stereo not given), the outcome was “inactive”.
For `Cc1cccc(/C=N/n2c(COc3ccccc3)n[nH]c2=S)c1`, the outcome was “inactive”.
With `O=[N+]([O-])c1cc(CN2CCCC2)ccc1Sc1ccc(Cl)cc1` the outcome was “inactive”.
For `O=C(CN1C2=NCCCN2c2ccccc21)c1ccc2c(c1)OCO2`, the outcome was “inactive”.
With `O=C(NC(=S)N1CCN(C/C=C/c2ccccc2)CC1)c1ccc(F)cc1` the outcome was “inactive”.
In the case of `O=C(CCC(=O)c1ccc(F)cc1)Nc1cc(Cl)cc(Cl)c1`, the outcome was “inactive”.
`O=C(NC(=S)N1CCc2ccccc21)c1ccccc1Cl` was tested, and the outcome was “inactive”.
`CCOc1ccc(NC(=O)CN(C)C(=O)c2c(-c3c(F)cccc3Cl)noc2C)cc1OCC` was tested, and the outcome was “inactive”.
`COc1cccc2sc(NNC(=O)c3nc4ccccc4s3)nc12` was tested, and the outcome was “inactive”.
For `CCOC(=O)C1CCCN(C(=O)C2CCN(S(=O)(=O)c3ccc4ccccc4c3)CC2)C1` (stereo not given), the outcome was “inactive”.
`CCOC(=O)Cn1c(=N)n(CCOc2ccc(Br)cc2)c2ccccc21` was tested, and the outcome was “inactive”.
In the case of `C=CCN(CC=C)C(=S)NC(=O)c1ccc(OC)c(Br)c1`, the outcome was “inactive”.
For `CC(=O)c1ccc(N2CCN(C(=O)c3ccc(NC(=O)C4CCCO4)cc3)CC2)cc1` (stereo not given), the outcome was “inactive”.
For `CCOc1ccc2nc(Nc3nc4ccc(NC(C)=O)cc4s3)sc2c1`, the outcome was “inactive”.
In the case of `COc1ccccc1NC(=O)Cn1cnc2c(oc3nc4c(cc32)CCCC4)c1=O`, the outcome was “inactive”.
In the case of `CC(=O)OC1OCCOC1NC(=S)Nc1ccc(C)cc1` (stereo not given), the outcome was “inactive”.
With `COc1ccc(-c2csc(NC(=S)NC(=O)c3ccco3)n2)cc1` the outcome was “inactive”.
In the case of `O=c1[nH]c(=S)[nH]c2sc3c(c12)CCCCCC3`, the outcome was “inactive”.
With `COC(=O)c1ccc(NC(=S)NC(=O)c2cc(-c3ccccc3)nc3ccccc23)cc1` the outcome was “inactive”.
With `C=CCn1c(SCc2ccc(C(=O)O)cc2)nc2sc(C)c(C)c2c1=O` the outcome was “inactive”.
In the case of `CCOC(=O)c1c(-c2ccccc2)oc2ccc(O)c(CN3CCN(C)CC3)c12`, the outcome was “inactive”.
`Cc1noc(C)c1S(=O)(=O)Nc1ccc(C#N)cc1` was tested, and the outcome was “inactive”.
With `CCC(C)n1c(=S)[nH]c2c(sc3ccc([N+](=O)[O-])cc32)c1=O` (stereo not given) the outcome was “inactive”.
With `O=C(Nc1nnc(-c2ccc(F)cc2)o1)c1cc(Cl)sc1Cl` the outcome was “inactive”.
